WT yeast gro inh = growth inhibition of WT strain, primary screen, mitochondrial fusion inhibitor project, WT and mutant strains, chemical genetic; mitochondrial fusion phenotypic screen; inhibition, % at 10 µM; actives 2.1% (n = 190,000); in the data active means inhibition above about 58%; tested in S. cerevisiae
Lmaj promast = Leishmania major promastigote growth inhibition, primary screen; Leishmania major promastigotes, resazurin fluorescence viability; inhibition, % at 10 µM; actives 9% (n = 200,000); in the data active means inhibition above about 50%;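 further: promastigotes grown with compound for 44 hours at 28 °C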
PMI act = activators of human PMI, primary screen, biochemical, fluorescence intensity, near-Km mannose 6-phosphate; purified human PMI, coupled resazurin fluorescence, 20 min; active compounds read high; 1 = vehicle control, 0 substrate-free wells; activation factor at 20 µM; actives 0.005% (n = 190,000);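 active means activation factor of 2 or more at 20 µM, relative to plate controls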
Target sequence (P34949 whole entry, looked up): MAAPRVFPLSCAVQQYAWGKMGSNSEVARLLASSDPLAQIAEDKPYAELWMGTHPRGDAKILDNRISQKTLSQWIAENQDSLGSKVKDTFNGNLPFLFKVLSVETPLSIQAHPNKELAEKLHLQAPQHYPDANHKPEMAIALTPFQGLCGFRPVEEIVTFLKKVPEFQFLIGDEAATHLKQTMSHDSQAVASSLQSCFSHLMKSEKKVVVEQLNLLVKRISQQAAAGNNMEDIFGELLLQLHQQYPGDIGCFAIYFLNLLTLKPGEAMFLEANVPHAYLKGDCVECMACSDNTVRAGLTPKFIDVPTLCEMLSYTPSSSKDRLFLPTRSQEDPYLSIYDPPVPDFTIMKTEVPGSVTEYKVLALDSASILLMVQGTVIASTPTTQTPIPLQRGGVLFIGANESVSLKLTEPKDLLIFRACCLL
Calpain2 inh = inhibitors of pig calpain II, primary screen, biochemical, fluorogenic peptide substrate, 1536-well | purified calpain II, 30 min | inhibition, % at 16 µM | actives 0.37% (n = 220,000) | AID 1236, 2008;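 active means inhibition above about 50%, limit read from the data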
Rad51 HR inh = human RAD51 strand exchange inhibitors, primary screen, biochemical, fluorescence | DNA repair protein RAD51 homolog 1 (Homo sapiens), Q06609 | hRad51 DNA strand exchange, fluorescence dequenching | inhibition, % at 10 µM | actives 0.085% (n = 200,000) | AID 1385, 2008;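 active means inhibition above 40% at the single screening dose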;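 further: 0% = DMSO control wells and 100% = blanks with heterologous ssDNA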
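material = hRad51 filaments on single-stranded DNA | timing = filaments 15 min 37 °C, then compound 30 min | signal = FRET fluorescence dequenching, excitation 485 nm, emission 520 nm | benchmarks = control wells and blank wells on each plate | evaluation = percent inhibition relative to plate controls and blanks | compound = 10 µM final, single point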
PMI act hi M6P = human PMI activators, high substrate, primary screen, biochemical, fluorescence intensity, near-saturating mannose 6-phosphate; actives 0.34% (n = 190,000); activation factor at 20 µM; coupled PMI enzyme assay, resazurin fluorescence, 20 min; active compounds read high; 1 = untreated enzyme, 0 = substrate-free blank;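 active means activation factor of 2 or more at 20 µM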
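Test system: Human PMI in coupled enzyme assay | Input: 15 ng/mL PMI | Medium: HEPES-buffered pH 7.4 with magnesium and detergent | Compound: One concentration, 20 µM, in 1% DMSO | Incubation: Enzyme reaction with compound 20 min at room temperature | Detection: Diaphorase-driven resazurin-to-resorufin fluorescence, excitation 544, emission 590 nm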
Active calls of the source: *; i = inactive; . = not tested or not shown. A selection: hits, their analogues and other compounds. The true share with any hit is near 9.8%.

SMILES | WT yeast gro inh | Lmaj promast | PMI act | Calpain2 inh | Rad51 HR inh | PMI act hi M6P
CCNC(=S)Nc1nc2c(cc1C(=O)OCC)CCCC2 | 3 | -1 | 1 | 24 | -6 | 1
CCOC(=O)N1CCN(C(=O)CCNS(=O)(=O)c2ccc3c(c2)c(=O)n(C)c(=O)n3C)CC1 | -5 | -1 | 1 | -46 | -28 | 1
Clc1cccc(OCCN2CCN(CCOc3cccc(Cl)c3)CC2)c1 | 60 | 99* | 1.1 | 23 | 3 | 1.2
COc1ccc(NS(=O)(=O)c2cc(NC(=O)C3CC3)ccc2N2CCCCC2)cc1 | 41 | 56* | 0.9 | -52 | 3 | 0.9
COC(=O)c1c(-c2cccc(C)c2)csc1NC(=O)C1CCCO1 (centres undefined) | 10 | 2 | 1 | -17 | 4 | 0.9
O=C(NCc1cccnc1)C1CC(=O)N(CCc2ccccc2)C1 (centres undefined) | -9 | -6 | 1 | -23 | -2 | 1
CC1(C)CC(O)(CCNCc2ccc3c(c2)OCO3)CCO1 (centres undefined) | -13 | 83* | 0.9 | -24 | 1 | 0.9
Cc1ccc(S(=O)(=O)N2CCN(CC(O)c3ccccc3)CC2)cc1C (centres undefined) | -16 | 48 | 1.1 | -10 | 7 | 1.1
COc1cccc(C(=O)COC(=O)c2ccc(NC(C)=O)cc2)c1 | -4 | 81* | 0.9 | 20 | -3 | 0.9
COc1cc(NC(=S)NC(C)(C)C)c(OC)cc1Cl | 19 | 67* | 1 | 24 | 2 | 0.8
CC(=O)OCCCNc1cc(Sc2nc3ccccc3s2)c2nonc2c1[N+](=O)[O-] | 97* | 65* | 0.5 | -1 | -3 | 0.6
CCN1CCCC1CNC(=O)c1cc2c(C)nc3ccccc3c2o1 (centres undefined) | 15 | 100* | 1 | . | -8 | 1.1
CN1CCc2c(sc3c2C(=O)NC(c2ccc(-c4cccc(Cl)c4)o2)N3)C1 (centres undefined) | 13 | 68* | 0.9 | -69 | . | 0.8
CCN(C(=O)CC(C)C)c1nnc(Cn2nnc3ccccc32)s1 | -15 | 13 | 1 | 2 | 3 | 1
CCOc1ccc(C2Nc3cccc4cccc(c34)N2)cc1OC | 3 | 69* | 0.9 | -82 | 4 | 0.7
O=C(CNc1cc(S(=O)(=O)N2CCCC2)ccc1OCC(F)(F)F)Nc1cccc(C(F)(F)F)c1 | -2 | 95* | 0.8 | 22 | 0 | 0.9
COc1cccc2cc(C(C)N(CCCN3CCOCC3)C(=S)Nc3ccccc3C)oc12 (centres undefined) | -5 | 40 | 1 | 3 | 6 | 1
Cn1cnnc1SCC(=O)NCCc1ccc(Cl)cc1Cl | 1 | 4 | 1.1 | 10 | 0 | 1.1
COC(=O)c1ccc(NC(=O)COc2ccc([N+](=O)[O-])cc2)cc1 | . | . | . | 0 | -28 | .
CSc1cccc(NC(=S)NCCCN2CCN(c3ccc(F)cc3)CC2)c1 | 35 | 57* | 1 | 30 | -3 | 0.9
CCCNC(=O)Cn1c(=O)cnc2ccccc21 | -5 | 0 | 0.9 | -34 | -4 | 0.9
Cc1ccccc1-c1ccc(C(=O)Nc2cccc(F)c2)o1 | 58* | 4 | 1.1 | 0 | 13 | 1.1
Cc1ccc(CC(=O)NCCS(=O)c2ccc(C)cc2)cc1 (centres undefined) | -10 | -8 | 0.9 | -15 | -7 | 1
COP(=O)(OC)c1nc(-c2cccc3ccccc23)oc1N1CCCCC1 | 28 | 41 | 1.1 | i | -5 | 1.1
COc1ccc(OC)c(-c2cc(C3CCN(c4cc(Cl)nc(N)n4)CC3)[nH]n2)c1 | 66* | 100* | 0.9 | 5 | . | 0.8

Bioassay records: PubChem BioAssay, several laboratories
